# Measurements: ChEMBL document CHEMBL1158364, “Synthesis and pharmacological evaluation of 2(3H)-furanones and 2(3H)-pyrrolones, combining analgesic and anti-inflammatory properties with reduced gastrointestinal toxicity and lipid peroxidation” (Eur J Med Chem, 2009)
# What was measured:
# [1] = test system: Rattus norvegicus; test: Antiinflammatory activity in Wistar rat assessed as inhibition of carrageenan-induced paw odema at 20 mg/kg, po pretreated 30 mins pre-carrageenan challenge measured after 2 hrs relative to control; assay type: functional
# Procedure, shortened: (§1)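 Wistar rats of either sex, 180–200 g, six per group; vehicle 0.5% CMC given orally. […] in sterile 0.9% NaCl, 0.1 mL, injected sub-plantar into the right hind paw 30 min after dosing. Paw volume read by saline-displacement plethysmometer at 2 and 3 h. % inhibition = (Vc−Vt)/Vc × 100.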
# [2] = test system: Rattus norvegicus; test: Antiinflammatory activity in Wistar rat assessed as inhibition of carrageenan-induced paw odema at 20 mg/kg, po pretreated 30 mins pre-carrageenan challenge measured after 3 hrs relative to control; assay type: functional; procedure, shortened: as §1
# [3] = test system: Rattus norvegicus; test: Gastrointestinal toxicity in albino rat assessed ulcer index at 60 mg/kg, po after 17 hrs; assay type: organism-based; parameters: dose 60 mg/kg, route oral; conditions: in vivo
# Procedure, shortened: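 Fasted albino rats (150–200 g; food, not water, withheld 24 h), groups of six, dosed orally at 60 mg/kg; controls got 1% methyl cellulose suspension. Normal diet for 17 h, then sacrifice. Stomach opened along greater curvature, washed, mucosa scored under magnifying glass (0.5 redness to 3.0 for >5 ulcers); severity index = treated group mean score minus control mean.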
# [4] = test system: Gastric mucosa; test: Inhibition of lipid peroxidation assessed as malondialdehyde level per mg of protein in gastric mucosa isolated from albino rat treated 60 mg/kg, po by UV spectrophotometry; assay type: functional
# Procedure, shortened: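 After the ulcer scoring, gastric mucosa was scraped and homogenized in 1.8 mL ice-cold 1.15% KCl. Supernatant (1 mL) received 0.5 mL 30% TCA and 0.5 mL 0.8% TBA, then was heated 30 min at 80 °C. Tubes were chilled 10 min on ice and centrifuged 3000 rpm for 15 min before absorbance was read (TBARS/MDA, Ohkawa method).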
# [5] = test system: Mus musculus; test: Central analgesic activity in Swiss albino mouse assessed as reaction time required to elicit thermal stimulus-induced hind paw licking at 20 mg/kg, po after 60 mins by Turner hotplate method; assay type: functional
# Procedure, shortened: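 Swiss albino mice of either sex, 25–30 g, six per group. Compounds given orally in 1% CMC; controls received vehicle only. Hot plate held at 53 ± 0.5 °C. Reaction time is the interval from placement on the plate to hind-paw licking or jumping. Measured before dosing (0 min) and 1 h after oral dosing.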
# [6] = test system: Mus musculus; test: Peripheral analgesic activity in Swiss albino mouse assessed as inhibition of acetic acid-induced writhing response at 20 mg/kg, po pretreated 1 hr before acetic acid challenge; assay type: functional; parameters: scale not given: the % may be the effect or the level left
# Procedure, shortened: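 Swiss albino mice of either sex, 25–30 g, housed singly and habituated 30 min in the test cage. Compounds given orally in 1% CMC; controls received 1% CMC. One hour after dosing, 0.10 mL 1% acetic acid was given i.p. Writhes were counted over 30 min and % protection derived versus control.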
smiles,measurement,setting,value
O=C1OC(c2ccc(Cl)cc2)=C/C1=C\c1ccccc1[N+](=O)[O-],inhibition in vivo at 20 mg/kg,[1],4%
same,inhibition in vivo at 20 mg/kg,[2],18.5%
same,UI,[3],0.6
same,Activity,[4],0.429 nmol/mg protein
COc1ccc(/C=C2\C=C(c3ccc(Cl)cc3)OC2=O)cc1OC,inhibition in vivo at 20 mg/kg,[1],9.33%
same,inhibition in vivo at 20 mg/kg,[2],36%
same,UI,[3],0.3
same,Activity,[4],0.533 nmol/mg protein
O=C1OC(c2ccc(Cl)cc2)=C/C1=C\c1ccc([N+](=O)[O-])cc1,inhibition in vivo at 20 mg/kg,[1],4%
same,inhibition in vivo at 20 mg/kg,[2],36%
same,UI,[3],0.4
same,Activity,[4],0.549 nmol/mg protein
O=C1OC(c2ccc(Cl)cc2)=C/C1=C\c1ccc(F)cc1,inhibition in vivo at 20 mg/kg,[1],41.3%
same,inhibition in vivo at 20 mg/kg,[2],70.4%
same,Activity,[5],12.9 s
same,Activity,[6],50.6%
same,UI,[3],0.4
same,Activity,[4],0.329 nmol/mg protein
COc1ccc(/C=C2\C=C(c3ccc(Cl)cc3)OC2=O)cc1,inhibition in vivo at 20 mg/kg,[1],4%
same,inhibition in vivo at 20 mg/kg,[2],32.3%
same,UI,[3],0.5
same,Activity,[4],0.545 nmol/mg protein
COc1cc(/C=C2\C=C(c3ccc(Cl)cc3)N(Cc3ccccc3)C2=O)ccc1O,inhibition in vivo at 20 mg/kg,[1],36%
same,inhibition in vivo at 20 mg/kg,[2],42%
same,UI,[3],0.5
same,Activity,[4],0.558 nmol/mg protein
O=C1OC(c2ccc(Cl)cc2)=C/C1=C\c1ccccc1,inhibition in vivo at 20 mg/kg,[1],18.9%
same,inhibition in vivo at 20 mg/kg,[2],36%
same,UI,[3],0.9
same,Activity,[4],0.522 nmol/mg protein
O=C1OC(c2ccc(Cl)cc2)=C/C1=C\c1ccccc1Cl,inhibition in vivo at 20 mg/kg,[1],62.7%
same,inhibition in vivo at 20 mg/kg,[2],81.5%
same,Activity,[5],12.69 s
same,Activity,[6],53.01%
same,UI,[3],0.2
same,Activity,[4],0.494 nmol/mg protein
COc1cc(/C=C2\C=C(c3ccc(Cl)cc3)OC2=O)ccc1OC(C)=O,inhibition in vivo at 20 mg/kg,[1],24%
same,inhibition in vivo at 20 mg/kg,[2],37%
same,UI,[3],0.3
same,Activity,[4],0.597 nmol/mg protein
O=C1/C(=C/c2ccc([N+](=O)[O-])cc2)C=C(c2ccc(Cl)cc2)N1Cc1ccccc1,inhibition in vivo at 20 mg/kg,[1],12%
same,inhibition in vivo at 20 mg/kg,[2],19.8%
same,UI,[3],0.4
same,Activity,[4],0.403 nmol/mg protein
O=C1OC(c2ccc(Cl)cc2)=C/C1=C\c1ccc(Cl)cc1Cl,inhibition in vivo at 20 mg/kg,[1],53.3%
same,inhibition in vivo at 20 mg/kg,[2],72.6%
same,Activity,[5],11.86 s
same,Activity,[6],49.39%
same,UI,[3],0.1
same,Activity,[4],0.388 nmol/mg protein
O=C1OC(c2ccc(Cl)cc2)=C/C1=C\c1ccc(Cl)cc1,inhibition in vivo at 20 mg/kg,[1],40%
same,inhibition in vivo at 20 mg/kg,[2],69.1%
same,Activity,[5],12.67 s
same,Activity,[6],44.57%
same,UI,[3],0.2
same,Activity,[4],0.403 nmol/mg protein
O=C1/C(=C/c2ccc(F)cc2)C=C(c2ccc(Cl)cc2)N1Cc1ccccc1,inhibition in vivo at 20 mg/kg,[1],58.7%
same,inhibition in vivo at 20 mg/kg,[2],89.5%
same,Activity,[5],13.3 s
same,Activity,[6],59.03%
same,UI,[3],0.2
same,Activity,[4],0.401 nmol/mg protein
O=C1/C(=C/c2ccccc2)C=C(c2ccc(Cl)cc2)N1Cc1ccccc1,inhibition in vivo at 20 mg/kg,[1],24%
same,inhibition in vivo at 20 mg/kg,[2],37%
same,UI,[3],0.6
same,Activity,[4],0.605 nmol/mg protein
O=C1/C(=C/c2ccc(Cl)cc2)C=C(c2ccc(Cl)cc2)N1Cc1ccccc1,inhibition in vivo at 20 mg/kg,[1],58.7%
same,inhibition in vivo at 20 mg/kg,[2],88.9%
same,Activity,[5],11.55 s
same,Activity,[6],57.83%
same,UI,[3],0.1
same,Activity,[4],0.31 nmol/mg protein
CC(C)Cc1ccc(C(C)C(=O)O)cc1 (configuration not stated) [IBUPROFEN],inhibition in vivo at 20 mg/kg,[1],80.9%
same,inhibition in vivo at 20 mg/kg,[2],89.5%
same,Activity,[5],14.4 s
same,Activity,[6],65.06%
same,UI,[3],0.9
